# Screening data from PubChem BioAssay.
# NR2E3 ag-1: activates human photoreceptor nuclear receptor NR2E3; Q9Y5X4; GST-NR2E3/biotin-RetCOR TR-FRET, 1536-well; inhibition of corepressor binding, % at 4.78 µM; 320,000 tested, 0.12% active;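 active means percent inhibition above the cutoff of mean plus 3 SD of all tested compounds, set per screening campaign, cut at about 20% in these data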
#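 Test system: GST-NR2E3 and biotin-RetCOR proteins | Quantity: 1.35 nM GST-tagged NR2E3 final | Medium: Tris pH 7.5 | Also added: 7 nM biotin-RetCOR | Dosing: Compound at 4.8 µM, single dose | Timing: 5 h at 4 °C | Detection: Time-resolved FRET | Read-out basis: Percent inhibition | Benchmarks: Biotin wells as high control, 0.6% DMSO wells as low control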
# NR2E3 ag-2: agonists of human NR2E3 nuclear receptor; CHO-S Gal4-NCOR/VP16-NR2E3 two-hybrid, luciferase; AID 602229; inhibition of corepressor binding, % at 3.98 µM; Q9Y5X4; 360,000 tested, 0.35% active;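 active means inhibition above the mean of all tested compounds plus 3 SD, cut at about 70% in these data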;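 further: higher means lower luciferase signal from less NR2E3 corepressor binding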
# GASC-1 inh: inhibitors of human GASC-1 (JMJD2C) demethylase | GST-JMJD2C(1-420) H3K9me3 demethylation, DELFIA europium | inhibition, % at 2.35 µM | Q9H3R0 | 330,000 tested, 0.069% active;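 active means more than half of a compound's replicate wells show inhibition beyond 50%, single wells judged on their own value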;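 further: signal counts dimethyl H3K9 product captured on neutravidin plate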
# EP2 modulator: modulators of human EP2 prostaglandin E2 receptor; P43116; EP2-expressing cells, cAMP HTRF FRET, PGE2 co-stimulation; induction, % at 25 µM; 260,000 tested, 0.83% active; AID 940;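 active means compounds whose cAMP rise, as percent of the full-agonist control response, exceeds 60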;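 further: rat C6 glioma line stably carrying human EP2 under a CMV promoter; the protocol text gives 20 µM as final concentration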
# Furin inhibitor: human furin inhibition. 220,000 tested, 0.061% active. purified furin, fluorogenic substrate cleavage. P09958. inhibition, % at 20 µM or 30 µM; in the data active means inhibition above about 25%
# Target sequence (P09958 108-714 limits assumed): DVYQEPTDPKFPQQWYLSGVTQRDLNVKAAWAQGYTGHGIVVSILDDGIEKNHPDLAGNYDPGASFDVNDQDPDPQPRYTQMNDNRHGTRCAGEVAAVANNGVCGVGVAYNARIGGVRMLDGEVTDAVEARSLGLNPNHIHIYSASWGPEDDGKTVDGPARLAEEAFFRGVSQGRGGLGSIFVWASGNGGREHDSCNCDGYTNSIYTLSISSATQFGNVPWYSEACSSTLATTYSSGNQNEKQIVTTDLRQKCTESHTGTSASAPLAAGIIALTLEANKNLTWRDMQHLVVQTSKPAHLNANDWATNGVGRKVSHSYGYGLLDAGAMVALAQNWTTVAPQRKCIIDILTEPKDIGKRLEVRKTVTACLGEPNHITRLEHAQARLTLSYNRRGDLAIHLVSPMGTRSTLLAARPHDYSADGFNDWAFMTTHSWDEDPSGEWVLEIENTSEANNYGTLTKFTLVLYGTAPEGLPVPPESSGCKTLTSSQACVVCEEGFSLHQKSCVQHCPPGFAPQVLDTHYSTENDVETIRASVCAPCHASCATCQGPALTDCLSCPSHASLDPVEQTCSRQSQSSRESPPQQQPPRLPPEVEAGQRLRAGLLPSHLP
# PGE2 EP2 inh: EP2 receptor (human) inhibition; P43116; C6 glioma cells expressing human EP2, cAMP TR-FRET; cells stimulated with saturating PGE2; inhibition, % at 25 µM; 260,000 tested, 0.52% active;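 active means percent inhibition above 40 after rounding to a whole number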;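 further: rat C6 glioma host cells with rolipram phosphodiesterase inhibitor present; the protocol text gives 20 µM as final concentration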
# A number is an active result; 0 = inactive; - = no result shown; ! = a repeat was not active. Most compounds without a hit are left out; they make up all but 1.3% or so of the library.
SMILES,NR2E3 ag-1,NR2E3 ag-2,GASC-1 inh,EP2 modulator,Furin inhibitor,PGE2 EP2 inh
NC(=O)CSc1nc2cc(Cl)ccc2s1,-,-,-,0,-,0
C[C@H](CO)N1C[C@H](C)[C@@H](CN(C)C(=O)Nc2ccc3c(c2)OCO3)Oc2ccc(NC(=O)Cn3cnnn3)cc2C1=O,-,0,68.4,-,-,-
CCOc1ccc(C(=O)Nc2ccc(N3CCN(C(=O)c4ccco4)CC3)cc2)cc1Br,-,0,-,-,-,-
Cc1ccc(C)c(N(C(=O)c2csnn2)C(C(=O)NC2CCCC2)c2cccnc2)c1 (stereo unspecified),0,0,71,-,-,-
O=C(NCCNC1CCCC1)c1cccs1,-,-,-,0,-,0
Cc1noc(C)c1NC(=O)N(C)C[C@H]1Oc2ccc(NC(=O)Cn3cnnn3)cc2C(=O)N([C@H](C)CO)C[C@@H]1C,-,0,66.5,-,-,-
CC1CC(C)CN(C(=O)/C(=C\c2ccccc2)c2ccccc2)C1 (stereo unspecified),0,0,0,63,0,0
Cc1ccc(-c2c(C(=O)Nc3ccccc3)c(C)[nH]c(=S)c2C#N)o1,-,-,-,0,-,0
O=C(COc1ccc2nsnc2c1)NCc1nc(-c2ccccc2)no1,-,-,-,0,-,50
CC(C)[C@]1(Cl)CC[C@H]2[C@]3(C)CCC[C@@](C)(C(=O)O)[C@H]3C[C@@H](Cl)[C@]2(Cl)[C@H]1Cl,-,-,-,0,-,48
Cn1c(=O)c([N+](=O)[O-])c(Cl)c2ccccc21,-,0,0,0,0,95
O=C(O)c1cc([N+](=O)[O-])ccc1N1CCCCC1,0,0,0,0,0,0
Cc1cccc(/C=N/NC(=O)NC2CCCCC2)c1,0,0,0,63,0,0
CO/N=C/c1ccc(Sc2ccccc2N)c([N+](=O)[O-])c1,0,0,0,0,0,0
Cc1ccc(-c2oc3ccccc3c(=O)c2O)cc1,0,0,0,0,0,0
COc1ccc(C(CNC(=O)c2cccc3ncccc23)c2c[nH]c3ccccc23)cc1 (stereo unspecified),-,-,-,0,-,0
Cc1ccccc1NC(=O)/C(=C/c1ccco1)c1ccccc1,0,0,0,0,0,0
CCOc1cc(C2NC(=O)C(O)=C2C(=O)c2ccco2)ccc1O (stereo unspecified),-,-,-,0,-,0
CCOC(=O)COc1ccc2c(=O)c(-c3ccccc3OC)coc2c1,0,0,0,0,0,0
COC(=O)c1[nH]c2ccccc2c1NC(=O)CN1CCC(C(N)=O)(N2CCCCC2)CC1,0,0,0,0,28,0
CCOc1ccc(OCC)c(-c2c(=O)n(OCc3ccccc3Br)c3ccccc3[n+]2[O-])c1,0,0,0,64,0,0
COc1ccc(C(=O)c2sc(Nc3ccccc3)nc2N)cc1,-,0,0,-,-,-
CC(C)c1nnc(NC(=O)c2c(Cl)cccc2Cl)s1,-,-,-,0,-,0
O=c1c(O)c(-c2ccccc2)oc2ccccc12,-,0,-,0,-,112.1
CC1CCCCN1CC(=O)Nc1ccccc1Sc1ccccc1 (stereo unspecified),0,0,0,62,0,0
SMILES,NR2E3 ag-1,NR2E3 ag-2,GASC-1 inh,EP2 modulator,Furin inhibitor,PGE2 EP2 inh
OC(COc1ccc2ccccc2c1Br)Cn1cnc(-c2ccccc2)c1 (stereo unspecified),0,0,60.6,0,0,0
O=S(=O)(Nc1cccnc1)c1ccc(C2CCCCC2)cc1,0,92,0,0,0,0
COc1ccc(C2(C(=O)N3CCCC(c4nc(C)ncc4-c4ccncc4)C3)CC2)cc1 (stereo unspecified),-,-,-,0,-,-
Nc1ccccc1Sc1ccccc1[N+](=O)[O-],0,0,0,61,0,0
C[C@]1(c2ccccc2)O[C@@H]2C[C@H]3[C@@H]4CCC5=CC(=O)C=C[C@@]5(C)[C@@]4(F)[C@H](O)C[C@]3(C)[C@]2(C(=O)CO)O1,-,-,-,0,-,51
CCOC(=O)/C(=N\Nc1ccc(Cl)cc1)c1csc(Nc2ccccc2)n1,0,0,0,0,0,43.9
O=S(=O)(NC1(c2ccc(F)cc2)CC1)c1ccc(Cl)s1,-,-,-,0,-,0
Cc1ccc(O)c(NC(=O)c2ccc3c(c2)C(=O)N(CC(C)C)C3=O)c1,0,0,0,-,-,-
OC[C@@H]1CN(Cc2ccccc2)C[C@H](n2cnc3c(NCc4ccco4)ncnc32)O1,-,0,-,-,-,-
Cc1[nH]ccc(=O)c1Cc1c(Cl)cccc1Cl,0,0,0,-,-,-
CCOC(=O)c1c(-c2ccc(OC)c(OC)c2)csc1NC(=O)CC,-,-,-,0,-,0
CCn1c(SCC(=O)Nc2cc(C)cc(C)c2)nnc1C1CCCCC1,-,-,-,0,-,0
C[N@@+]1(Cc2ccc(Cl)c(Cl)c2)CCC[C@@H]1c1ccc[n+](Cc2ccc(Cl)c(Cl)c2)c1,-,-,-,0,-,50
Cc1c(C(=O)NC(c2ccccc2)c2cccnc2)sc2ncn(C)c(=O)c12 (stereo unspecified),-,-,-,0,-,0
COc1ccccc1CC(=O)N1CCC(Cn2nc(-c3ccco3)ccc2=O)CC1,-,-,-,0,-,-
O=c1[nH]c(N2CCOCC2)nc2c1CN(Cc1cccnc1)CC2,-,-,-,0,-,0
CCc1cc(-c2cnnn2Cc2ccc3ccccc3c2)ccc1-c1cn(CC(C)C)nn1,-,0,-,-,-,-
O=C1c2ccccc2C(O)(O)[C@@]1(O)[C@]1(O)C(=O)c2ccccc2C1(O)O,-,-,-,0,-,73
Cc1cc(OCc2nc(N)nc(N)c2-c2ccc(Cl)c(Cl)c2)ccc1[N+](=O)[O-],-,0,-,0,-,68
Cc1nn2c3ccccc3nc2n(Cc2ccccc2)c1=O,-,-,-,-,26,-
Cc1ccc(C(=O)c2cc([N+](=O)[O-])ccc2N2CCCCC2)c(C)c1,0,0,0,63.1,0,0
COCCN1C(=O)C(O)=C(C(=O)c2ccco2)C1c1ccc(C(C)(C)C)cc1 (stereo unspecified),-,-,-,0,-,0
CCN(CC)CCCN1C(=O)C(=O)/C(=C(\O)c2cc(C)ccc2C)C1c1cccnc1 (stereo unspecified),-,-,-,0,-,0
CCOC(=O)C1=C(C)NC(=O)NC1c1c(C)nn(-c2ccccc2)c1Cl (stereo unspecified),0,0,60.5,0,0,0
CCCCc1ccc(Nc2nc(CCC)cc(=O)[nH]2)cc1,0,0,0,61,0,0
SMILES,NR2E3 ag-1,NR2E3 ag-2,GASC-1 inh,EP2 modulator,Furin inhibitor,PGE2 EP2 inh
Cc1nc2sc3c(c2c2nnc(SCC(=O)Nc4nc(C(C)(C)C)cs4)n12)CCCC3,-,-,-,0,-,0
CCOC(=O)c1c(-c2ccc(C)c(C)c2)csc1NC(=O)COC,-,-,-,93,-,0
COCC(=O)Nc1sc2c(c1C(=O)OC)CCCC2,0,0,0,0,0,0
CC1Sc2ccc(S(=O)(=O)N3CCN(c4ccccc4)CC3)cc2NC1=O (stereo unspecified),0,0,0,-,-,-
N=C1[C@H](O)[C@]2(I)c3ccccc3N3C(=N)[C@H](O)[C@@H]4c5ccccc5N1[C@@H]4[C@@H]32,-,-,-,0,-,68
Cc1ccc2c(c1)C(=O)CC1(CCN(CC(=O)NCc3ccccc3F)CC1)O2,-,-,-,0,-,-
COc1ccc(C)cc1NC(=O)CSc1nc2sc3c(c2c(=O)[nH]1)CCCC3,-,-,-,0,-,0
CSc1ccccc1N=Cc1nc(-c2ccccc2)oc1O,0,0,0,60.6,0,0
Oc1cc(CN2COc3ccccc32)c(O)cc1CNC1CCCCC1,-,-,-,0,-,118
N#CC(C#N)=C(N)/C(C#N)=C/c1ccc(O)cc1,-,-,-,0,-,0
O=C(Nc1ccccc1-c1ccccc1)c1cnccn1,0,0,0,66!,0,0
